Compound activity deposited in PubChem BioAssay by The Scripps Research Institute Molecular Screening Center.
CHRM4 antagonist: blocks acetylcholine activation of human M4 receptor. P08173. CHO-hM4 cells, ACh EC80, Fluo-8 calcium fluorescence. inhibition, % at 3 µM. 360,000 compounds, 0.73% hits. AID 624125;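 active = inhibition above its plate's cutoff, the mean inhibition of sample wells plus 3 SD, cut at about 27% in these data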;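 also: 0% = acetylcholine EC80 with DMSO and 100% = DMSO without agonist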
M5 ag: agonists of human muscarinic M5 receptor (CHRM5); AID 624037; P08912; activation, % at 3 µM; 360,000 compounds, 0.19% hits; CHO-K1 hM5 cells, Fluo-8 calcium fluorescence; 0% DMSO wells, 100% maximal acetylcholine response;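 active = activation above the run's mean over test compounds plus 3 SD, cut at about 23% in these data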;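 also: signal is peak over basal fluorescence ratio across the kinetic read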
Target sequence (P08912 whole entry, looked up): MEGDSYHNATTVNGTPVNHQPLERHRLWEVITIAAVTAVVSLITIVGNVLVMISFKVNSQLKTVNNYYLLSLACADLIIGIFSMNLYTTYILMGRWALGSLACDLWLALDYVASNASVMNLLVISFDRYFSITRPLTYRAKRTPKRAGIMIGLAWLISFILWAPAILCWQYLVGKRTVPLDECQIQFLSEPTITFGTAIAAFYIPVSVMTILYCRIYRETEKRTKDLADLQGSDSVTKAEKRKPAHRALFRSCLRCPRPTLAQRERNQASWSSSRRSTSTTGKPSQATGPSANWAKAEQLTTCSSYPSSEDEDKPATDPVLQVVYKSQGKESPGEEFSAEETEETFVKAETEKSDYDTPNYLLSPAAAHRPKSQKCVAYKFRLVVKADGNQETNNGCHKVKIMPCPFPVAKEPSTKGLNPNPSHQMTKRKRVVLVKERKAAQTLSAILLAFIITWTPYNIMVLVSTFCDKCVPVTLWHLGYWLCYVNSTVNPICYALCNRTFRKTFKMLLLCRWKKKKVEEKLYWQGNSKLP
CHRM5 PAM: positive allosteric modulators of human muscarinic M5 receptor; P08912; CHO-K1 hM5, Fluo-8 calcium, ACh EC20 PAM; 0% = ACh EC20, 100% = ACh EC100; activation, % at 3 µM; 360,000 compounds, 0.3% hits; AID 624038;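 active = activation above the run cutoff, the mean activation of all test compounds plus 3 SD, cut at about 18% in these data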
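Replicates: One well per compound, no replicates | System: Human M5 receptor in CHO-K1 cells | Benchmarks: Low control EC20 acetylcholine (0%), high control EC100 acetylcholine (100%) | Probe or stimulus: Acetylcholine, EC20 level | Times: Fluo-8 loading 80 min at 37 °C plus 30 min room temperature | Signal: Intracellular calcium via Fluo-8 fluorescence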
M4 PAM: potentiates acetylcholine response at human M4 receptor. activation, % at 3 µM. 360,000 compounds, 0.4% hits. P08173. CHO-K1 hM4/Gqi5, Fluo-8 calcium fluorescence, ACh EC20; 0% = ACh EC20, 100% = maximal ACh;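 active = activation above its plate's cutoff, the mean activation of sample wells plus 3 SD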
CHRM5 antagonist: blocks acetylcholine activation of human M5 receptor. inhibition, % at 3 µM. AID 624040. 360,000 compounds, 0.59% hits. CHO-hM5 cells, Fluo-8 calcium fluorescence, ACh EC80;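 active = inhibition above a per-plate cutoff, the mean of that plate's test compounds plus 3 SD, cut at about 27% in these data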;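 also: 0% = acetylcholine EC80 with DMSO and 100% = DMSO without agonist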
M4 ag: agonists of human muscarinic M4 receptor (CHRM4); P08173; CHO-K1 hM4/Gqi5, Fluo-8 calcium fluorescence; vehicle 0%, full acetylcholine response 100%; activation, % at 3 µM; 360,000 compounds, 0.14% hits;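 active = activation above the run mean over all test wells plus 3 SD, cut at about 32% in these data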;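 also: peak over basal fluorescence ratio per well then scaled between controls; 0% = DMSO wells and 100% = acetylcholine at EC100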
Numbers without * were called inactive. Most compounds without a hit are left out; they make up all but 1.8% or so of the library.

How did COc1ccc(C(=O)Nc2cc(=O)[nH]c3ncnn23)cc1 do in these assays?
CHRM4 antagonist: 29*; M5 ag: -1; CHRM5 PAM: 1; M4 PAM: 4; CHRM5 antagonist: 5; M4 ag: 0

Results for COc1ccc(CC(=O)Nc2nnc(C(C)(C)C)s2)cc1OC ?
CHRM4 antagonist: -2; M5 ag: 2; CHRM5 PAM: -7; M4 PAM: 5; CHRM5 antagonist: 9; M4 ag: 1

Results for CN1C(=S)N(c2cccnc2)C(=O)/C1=C\c1ccc(N(C)C)cc1 ?
CHRM4 antagonist: 11; M5 ag: 60*; CHRM5 PAM: -21; M4 PAM: -7; CHRM5 antagonist: 31*; M4 ag: 14

How did COc1ccc(CNC(=O)CSc2nn3c(=O)c(C(C)(C)C)nnc3s2)cc1OC do in these assays?
CHRM4 antagonist: -3; M5 ag: -9; CHRM5 PAM: -5; M4 PAM: -3; CHRM5 antagonist: 1; M4 ag: 4

How did CC(Oc1ccccc1)c1ccnn1S(=O)(=O)c1ccccc1 (stereo not given) do in these assays?
CHRM4 antagonist: -3; M5 ag: -15; CHRM5 PAM: 20*; M4 PAM: 12; CHRM5 antagonist: 1; M4 ag: -2

Results for CN(C)S(=O)(=O)c1ccc(N2CCCC2)c(C(=O)NC2CCC(O)CC2)c1 (stereo not given) ?
CHRM4 antagonist: -1; M5 ag: -1; CHRM5 PAM: 2; M4 PAM: -1; CHRM5 antagonist: 8; M4 ag: 0

How did NC(=O)c1c(-c2ccc(Cl)cc2Cl)csc1NC(=O)Cc1ccccc1 do in these assays?
CHRM4 antagonist: 3; M5 ag: 0; CHRM5 PAM: -19; M4 PAM: -25; CHRM5 antagonist: 38*; M4 ag: 9

How did O=C(O)c1cccc2c1C(=O)N(Cc1ccncc1)C2 do in these assays?
CHRM4 antagonist: 20; M5 ag: 0; CHRM5 PAM: 5; M4 PAM: 32*; CHRM5 antagonist: -1; M4 ag: 1

How did CC=C1OC(n2cnc3c(N)ncnc32)C(O)C1O (stereo not given) do in these assays?
CHRM4 antagonist: -4; M5 ag: 3; CHRM5 PAM: -6; M4 PAM: 5; CHRM5 antagonist: 6; M4 ag: 1

How did CN(CCN1CCOCC1)C(=O)CC1C(=O)NCCN1Cc1ccccc1C(F)(F)F (stereo not given) do in these assays?
CHRM4 antagonist: -13; M5 ag: -5; CHRM5 PAM: -1; M4 PAM: 19*; CHRM5 antagonist: 1; M4 ag: 1

What do the screens show for `COc1ccc(N=C2S/C(=C\c3ccc(N4CCOCC4)o3)C(=O)N2CCc2c[nH]c3ccccc23)cc1`?
CHRM4 antagonist: 45*; M5 ag: 10; CHRM5 PAM: -1; M4 PAM: -13; CHRM5 antagonist: 11; M4 ag: 8

How did CN1C(=O)c2cccc(NC(=O)C3CCCCC3)c2C1=O do in these assays?
CHRM4 antagonist: -11; M5 ag: -2; CHRM5 PAM: 3; M4 PAM: 19*; CHRM5 antagonist: -4; M4 ag: 0

How did C#CCOCCOCCOCCNc1nc(N2CCN(C(=O)CCCCCCCCCCNC(=O)[C@H]([C@@H](C)CC)n3cc(CCCCCN)nn3)CC2)nc(N2CCN(C(=O)CCCCCCCCCCNC(=O)[C@H]([C@@H](C)CC)n3cc(CCCCN=C(N)N)nn3)CC2)n1 do in these assays?
CHRM4 antagonist: 14; M5 ag: -2; CHRM5 PAM: -10; M4 PAM: -10; CHRM5 antagonist: 12; M4 ag: -1

How did Cc1ccccc1OCCC(=O)Nc1cc(S(=O)(=O)N2CCCCC2)ccc1N1CCN(C)CC1 do in these assays?
CHRM4 antagonist: 21; M5 ag: 13; CHRM5 PAM: -5; M4 PAM: -9; CHRM5 antagonist: 7; M4 ag: 56*

Results for C[C@@H]1COC(=O)[C@H](CC(=O)OC(C)(C)C)C/C=C\C[C@H](CC(=O)N(CCO)Cc2ccccc2)C(=O)N1 ?
CHRM4 antagonist: 4; M5 ag: -5; CHRM5 PAM: 3; M4 PAM: 11; CHRM5 antagonist: 15; M4 ag: 0

Results for Cc1nc2ccc(NC(=O)CSc3ccccc3)cc2s1 ?
CHRM4 antagonist: -3; M5 ag: 1; CHRM5 PAM: -3; M4 PAM: 5; CHRM5 antagonist: -9; M4 ag: 2

How did NC(c1csc(NC(=O)Nc2ccccc2)n1)C1CCCCC1 (stereo not given) do in these assays?
CHRM4 antagonist: -1; M5 ag: 3; CHRM5 PAM: -4; M4 PAM: 2; CHRM5 antagonist: 4; M4 ag: 10

How did C/C(=N\NC(=S)Nc1cc(S(=O)(=O)N2CCOCC2)ccc1Cl)c1ccccc1F do in these assays?
CHRM4 antagonist: 6; M5 ag: 0; CHRM5 PAM: 4; M4 PAM: -2; CHRM5 antagonist: -9; M4 ag: 1

What do the screens show for `S=C1NC[C@H](Cc2cccc3ccccc23)N1CC1CCCCC1`?
CHRM4 antagonist: -4; M5 ag: -1; CHRM5 PAM: 7; M4 PAM: 10; CHRM5 antagonist: 5; M4 ag: 4

What do the screens show for `O=C(Cc1ccsc1)OCC(=O)c1ccccc1`?
CHRM4 antagonist: -7; M5 ag: -2; CHRM5 PAM: -4; M4 PAM: 4; CHRM5 antagonist: 1; M4 ag: 0

What do the screens show for `N#C/C(=C/c1ccncc1)c1nc2ccccc2s1`?
CHRM4 antagonist: 25; M5 ag: 26*; CHRM5 PAM: -15; M4 PAM: -12; CHRM5 antagonist: 30*; M4 ag: 21

How did CCOC(=O)Cn1ccc2cc(S(=O)(=O)N3CCCC3)ccc21 do in these assays?
CHRM4 antagonist: -7; M5 ag: -1; CHRM5 PAM: -1; M4 PAM: 6; CHRM5 antagonist: -1; M4 ag: 0

Results for COc1ccc(S(=O)(=O)NC2CC(C)(C)NC(C)(C)C2)cc1 ?
CHRM4 antagonist: -2; M5 ag: -6; CHRM5 PAM: -2; M4 PAM: 4; CHRM5 antagonist: 7; M4 ag: 1

What do the screens show for `Cc1cc(C(=O)CSc2nc3ccccc3[nH]2)c(C)n1Cc1ccco1`?
CHRM4 antagonist: 12; M5 ag: 7; CHRM5 PAM: -17; M4 PAM: -26; CHRM5 antagonist: 27*; M4 ag: 19

How did CCn1c(C)nc2cc(C(=O)OC(C(F)(F)C(F)F)C(F)(F)C(F)F)ccc21 do in these assays?
CHRM4 antagonist: 25; M5 ag: 5; CHRM5 PAM: -15; M4 PAM: -22; CHRM5 antagonist: 39*; M4 ag: 15

How did COc1ccc(CCNC(=O)Nc2cccs2)c(OC)c1 do in these assays?
CHRM4 antagonist: 0; M5 ag: 0; CHRM5 PAM: -3; M4 PAM: 4; CHRM5 antagonist: -4; M4 ag: 3

Results for C[C@H](CO)N1C[C@H](C)[C@@H](CN(C)S(=O)(=O)c2cccs2)Oc2ccc(NC(=O)Nc3ccc4c(c3)OCO4)cc2C1=O ?
CHRM4 antagonist: 10; M5 ag: -2; CHRM5 PAM: -4; M4 PAM: -1; CHRM5 antagonist: 14; M4 ag: 1
